Laboratory results taken from ChEMBL document CHEMBL2407090, “Design, synthesis, and optimization of novel epoxide incorporating peptidomimetics as selective calpain inhibitors” (J Med Chem, 2013).

Experiments:
[1] = target: T1, Calpain-1 catalytic subunit (Homo sapiens, UniProt P07384); assay: Inhibition of human erythrocyte full length Cal1 using (DABCYL)TPLK-SPPSPR-(EDANS) as substrate after 20 min by FRET assay
T1 sequence (P07384 whole entry): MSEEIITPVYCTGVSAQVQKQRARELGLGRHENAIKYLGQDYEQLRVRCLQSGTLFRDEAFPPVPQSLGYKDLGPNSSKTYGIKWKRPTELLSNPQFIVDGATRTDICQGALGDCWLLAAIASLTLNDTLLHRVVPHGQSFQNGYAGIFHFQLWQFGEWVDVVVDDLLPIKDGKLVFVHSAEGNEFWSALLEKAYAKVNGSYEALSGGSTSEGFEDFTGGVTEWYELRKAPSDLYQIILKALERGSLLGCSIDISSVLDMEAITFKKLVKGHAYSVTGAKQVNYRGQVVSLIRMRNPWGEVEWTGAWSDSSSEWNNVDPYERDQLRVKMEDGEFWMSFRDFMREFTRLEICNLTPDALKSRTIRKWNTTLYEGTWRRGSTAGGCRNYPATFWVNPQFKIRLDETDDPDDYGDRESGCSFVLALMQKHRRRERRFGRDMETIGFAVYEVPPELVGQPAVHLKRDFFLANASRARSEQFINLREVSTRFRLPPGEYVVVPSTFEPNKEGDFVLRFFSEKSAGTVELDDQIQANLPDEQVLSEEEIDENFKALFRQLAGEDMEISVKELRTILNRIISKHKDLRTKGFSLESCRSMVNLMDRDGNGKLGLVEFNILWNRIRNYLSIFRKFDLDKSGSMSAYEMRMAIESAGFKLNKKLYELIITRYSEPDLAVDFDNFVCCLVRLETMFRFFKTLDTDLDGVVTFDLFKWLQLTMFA

[2] = target: T2, Calpain-1 catalytic subunit (Rattus norvegicus) (UniProt P97571); assay: Binding affinity to recombinant rat […] Cal1 catalytic domain expressed in Escherichia coli BL21(DE3) assessed as modification of active site cysteine at 1 uM by LC-MS/MS analysis
T2 sequence (whole entry): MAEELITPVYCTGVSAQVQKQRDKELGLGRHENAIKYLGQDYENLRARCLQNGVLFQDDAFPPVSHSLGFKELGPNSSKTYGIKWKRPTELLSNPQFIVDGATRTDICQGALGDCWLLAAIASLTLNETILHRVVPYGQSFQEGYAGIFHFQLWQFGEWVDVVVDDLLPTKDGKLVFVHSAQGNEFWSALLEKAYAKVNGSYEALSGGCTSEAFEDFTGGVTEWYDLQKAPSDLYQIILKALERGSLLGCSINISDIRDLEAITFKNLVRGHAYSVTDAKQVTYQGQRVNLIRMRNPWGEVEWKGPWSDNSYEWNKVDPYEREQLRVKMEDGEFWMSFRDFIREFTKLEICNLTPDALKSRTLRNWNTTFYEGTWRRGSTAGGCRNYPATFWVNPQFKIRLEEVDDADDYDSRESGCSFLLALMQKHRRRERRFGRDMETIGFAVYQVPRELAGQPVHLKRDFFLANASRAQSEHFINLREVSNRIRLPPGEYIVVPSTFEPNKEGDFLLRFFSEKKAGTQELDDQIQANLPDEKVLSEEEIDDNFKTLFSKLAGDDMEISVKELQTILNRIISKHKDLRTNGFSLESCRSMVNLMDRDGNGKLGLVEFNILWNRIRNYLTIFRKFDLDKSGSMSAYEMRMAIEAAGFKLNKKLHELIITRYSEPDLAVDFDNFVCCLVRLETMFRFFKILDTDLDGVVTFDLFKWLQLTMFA

Papain = target: T3, Papain (Carica papaya, UniProt P00784); assay: Inhibition of papain after using SucLLVYAMC as substrate by FRET assay
T3 sequence (P00784 whole entry): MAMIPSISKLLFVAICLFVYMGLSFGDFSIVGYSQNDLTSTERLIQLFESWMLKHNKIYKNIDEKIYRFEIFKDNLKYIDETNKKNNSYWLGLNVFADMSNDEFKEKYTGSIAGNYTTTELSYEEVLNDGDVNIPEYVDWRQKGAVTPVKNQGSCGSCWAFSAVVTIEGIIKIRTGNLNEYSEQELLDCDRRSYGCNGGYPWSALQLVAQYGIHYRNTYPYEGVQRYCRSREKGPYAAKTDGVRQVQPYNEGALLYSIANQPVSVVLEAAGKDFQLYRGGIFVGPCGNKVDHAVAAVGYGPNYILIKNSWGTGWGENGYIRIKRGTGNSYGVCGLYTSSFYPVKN
Summary of the method: (§1)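 Enzyme (full-length porcine calpain 156 nM, with 1 mM CaCl2; or papain 236 pM) in 50 mM HEPES pH 7.6, 100 mM NaCl, 1 mM TCEP, 30 μM Suc-LLVY-AMC, inhibitor 0.5–50 μM; organic solvent <2 %, 30 °C. AMC release followed over time (Ex 346/Em 444 nm). Inhibition constants from varied enzyme and inhibitor concentrations; mean ± S.D. of triplicates.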

[3] = target: T4, Calpain-1 catalytic subunit (Sus scrofa, UniProt P35750); assay: Inhibition of pig full length Cal1 after using SucLLVYAMC as substrate by FRET assay; summary of the method: as §1
T4 sequence (P35750 whole entry): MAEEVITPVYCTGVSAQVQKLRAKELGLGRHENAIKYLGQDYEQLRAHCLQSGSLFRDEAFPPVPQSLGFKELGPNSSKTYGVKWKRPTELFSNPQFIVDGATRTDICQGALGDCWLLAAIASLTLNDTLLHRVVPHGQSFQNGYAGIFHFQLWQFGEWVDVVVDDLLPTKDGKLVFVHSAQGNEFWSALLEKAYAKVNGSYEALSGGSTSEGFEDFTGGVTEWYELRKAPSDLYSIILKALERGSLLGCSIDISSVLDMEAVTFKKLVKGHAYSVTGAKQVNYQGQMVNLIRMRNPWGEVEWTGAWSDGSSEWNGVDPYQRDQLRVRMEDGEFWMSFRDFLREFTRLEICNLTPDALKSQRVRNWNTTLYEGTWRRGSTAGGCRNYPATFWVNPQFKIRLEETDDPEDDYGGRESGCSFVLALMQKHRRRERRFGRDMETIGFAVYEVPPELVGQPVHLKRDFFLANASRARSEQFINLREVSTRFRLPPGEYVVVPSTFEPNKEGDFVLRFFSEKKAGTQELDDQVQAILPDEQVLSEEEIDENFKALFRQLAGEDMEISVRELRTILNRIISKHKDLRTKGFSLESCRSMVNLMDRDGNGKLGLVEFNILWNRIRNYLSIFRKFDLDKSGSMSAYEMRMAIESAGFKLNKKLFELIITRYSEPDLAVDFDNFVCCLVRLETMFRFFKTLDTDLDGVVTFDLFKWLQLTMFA

| Compound | IC50 [1] [µM] | Activity [2] | Ki (Papain) [µM] | Ki [3] [µM] |
| --- | --- | --- | --- | --- |
| CC(C)C[C@H](NC(=O)[C@H]1O[C@@H]1C(=O)O)C(=O)NCCCCNC(=O)CCCCC1CCSS1 (stereo partly specified) | 0.1 | – | – | – |
| CC(C)C[C@H](NC(=O)[C@H]1O[C@@H]1C(=O)O)C(=O)NCCCCN=C(N)N [E-64] | 0.1 | Dose-dependent effect | 5.08 | 3.96 |
| O=C(Nc1nc(-c2ccc(F)cc2)cs1)[C@H](Cc1cscn1)NC(=O)[C@H]1O[C@@H]1C(=O)O | 0.1 | – | 5.31 | 2.59 |
| CC(C)C[C@H](NC(=O)[C@H]1O[C@@H]1C(=O)O)C(=O)Nc1nc(-c2ccc(F)cc2)cs1 | – | Dose-dependent effect | 1.62 | – |

Continued, in another order:

| IC50 [1] [µM] | Compound | Activity [2] | Ki (Papain) [µM] | Ki [3] [µM] |
| --- | --- | --- | --- | --- |
| 0.15 | CC(C)C[C@H](NC(=O)[C@H]1O[C@@H]1C(=O)O)C(=O)NCCCCNS(=O)(=O)c1ccc(F)cc1 | – | – | – |
| > 1 | O=C(NCc1cn(-c2cc(C(F)(F)F)cc(C(F)(F)F)c2)nn1)[C@H](Cc1cscn1)NC(=O)[C@H]1O[C@@H]1C(=O)O | – | – | – |
| > 1 | O=C(NCc1cn(-c2c(F)cccc2F)nn1)[C@H](Cc1cscn1)NC(=O)[C@H]1O[C@@H]1C(=O)O | – | – | – |
| 0.1 | CC(C)C[C@H](NC(=O)[C@H]1O[C@@H]1C(=O)O)C(=O)NCCCCNC(=O)CCCC[C@@H]1SC[C@@H]2NC(=O)N[C@@H]21 | – | – | – |
| > 1 | Cc1cc(C)c(-n2cc(CNC(=O)[C@H](Cc3cscn3)NC(=O)[C@H]3O[C@@H]3C(=O)O)nn2)c(C)c1 | – | – | – |
| > 1 | NS(=O)(=O)c1ccc(-n2cc(CNC(=O)[C@H](Cc3cscn3)NC(=O)[C@H]3O[C@@H]3C(=O)O)nn2)cc1 | – | – | – |
